Holding throughout (assay type): cell-based
Data set [1] has as its target Potassium voltage-gated channel subfamily KQT member 2 (Rattus norvegicus) (UniProt O88943). The data set is described as follows: Activity at rat homomeric KCNQ2 expressed in CHOK1 cells assessed as effect on current amplitude up to 30 uM at -10 mV by whole cell patch clamp assay. The method in brief:
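CHO-K1 cells expressing homomeric KCNQ2, recorded by whole-cell voltage clamp. Holding potential −80 mV with step depolarizations; current amplitude at −10 mV compared before and after compound across 1–30 μM, reported as percent change in current.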

For data set [2], the target named is T1, Potassium voltage-gated channel subfamily KQT member 1 (Homo sapiens, UniProt P51787).
T1 sequence (P51787 whole entry): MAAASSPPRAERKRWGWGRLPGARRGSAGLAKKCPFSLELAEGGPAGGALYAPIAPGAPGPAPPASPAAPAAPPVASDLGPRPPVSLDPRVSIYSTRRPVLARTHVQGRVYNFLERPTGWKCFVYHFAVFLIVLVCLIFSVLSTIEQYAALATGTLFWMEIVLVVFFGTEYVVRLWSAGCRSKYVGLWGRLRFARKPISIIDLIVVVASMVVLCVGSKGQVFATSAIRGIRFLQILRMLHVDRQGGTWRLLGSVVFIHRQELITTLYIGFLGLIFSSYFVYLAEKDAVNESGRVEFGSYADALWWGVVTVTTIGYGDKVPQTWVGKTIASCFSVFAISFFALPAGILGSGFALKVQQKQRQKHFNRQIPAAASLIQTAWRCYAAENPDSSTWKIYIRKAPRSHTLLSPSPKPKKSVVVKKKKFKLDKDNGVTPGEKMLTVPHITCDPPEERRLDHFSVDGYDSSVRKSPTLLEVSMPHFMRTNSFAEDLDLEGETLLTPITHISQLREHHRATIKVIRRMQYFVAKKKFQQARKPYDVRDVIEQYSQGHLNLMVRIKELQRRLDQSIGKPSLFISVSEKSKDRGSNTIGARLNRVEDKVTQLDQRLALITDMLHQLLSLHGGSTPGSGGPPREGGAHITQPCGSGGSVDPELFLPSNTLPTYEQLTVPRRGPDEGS
The data set is described as follows: Activity at human KCNQ1 expressed in CHOK1 cells assessed as ratio of amplitude of outward current in presence of test compound to amplitude of outward current in absence of test compound at 10 uM at -10 mV by whole cell patch clamp assay. The method in brief: (§1)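 CHO-K1 cells individually transfected with a single KCNQ subtype; whole-cell voltage clamp. Held at −80 mV, stepped from −90 to +60 mV in 10 mV increments (1500 ms), then to −120 mV for 500 ms. Outward current at −10 or +60 mV measured before (I0) and after (I) 10 μM compound; I/I0 >1 counts as activation. More than four cells per compound.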

Data set [3] has as its target T2, Potassium voltage-gated channel subfamily KQT member 4 (Homo sapiens) (UniProt P56696).
T2 sequence (whole entry): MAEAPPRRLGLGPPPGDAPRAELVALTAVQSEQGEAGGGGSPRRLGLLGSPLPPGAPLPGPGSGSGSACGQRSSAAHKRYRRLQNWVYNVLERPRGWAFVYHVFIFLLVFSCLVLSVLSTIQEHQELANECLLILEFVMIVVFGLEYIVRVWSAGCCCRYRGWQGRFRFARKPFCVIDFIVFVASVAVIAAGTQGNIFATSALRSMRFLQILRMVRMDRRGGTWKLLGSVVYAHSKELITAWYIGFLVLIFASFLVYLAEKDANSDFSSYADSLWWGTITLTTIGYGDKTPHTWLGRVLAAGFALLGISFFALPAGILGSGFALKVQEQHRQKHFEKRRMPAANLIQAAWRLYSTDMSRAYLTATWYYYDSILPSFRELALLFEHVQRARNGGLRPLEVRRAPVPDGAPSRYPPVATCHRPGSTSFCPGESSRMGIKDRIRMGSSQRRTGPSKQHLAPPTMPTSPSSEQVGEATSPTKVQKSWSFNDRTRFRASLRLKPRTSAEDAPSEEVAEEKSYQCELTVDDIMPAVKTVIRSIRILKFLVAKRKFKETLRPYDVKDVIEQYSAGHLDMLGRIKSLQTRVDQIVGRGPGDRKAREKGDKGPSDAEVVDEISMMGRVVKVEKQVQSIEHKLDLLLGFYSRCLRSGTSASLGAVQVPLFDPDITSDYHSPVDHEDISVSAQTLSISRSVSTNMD
The data set is described as follows: Effect on voltage-dependent activation of human KCNQ4 expressed in CHOK1 cells assessed as negative shift in current activation curve at 10 uM by whole cell patch clamp assay. For orientation: Patch clamp records ionic current or voltage across a cell membrane.

Data set [4] addresses T3, Potassium voltage-gated channel subfamily KQT member 3 (Rattus norvegicus) (UniProt O88944).
T3 sequence (whole entry): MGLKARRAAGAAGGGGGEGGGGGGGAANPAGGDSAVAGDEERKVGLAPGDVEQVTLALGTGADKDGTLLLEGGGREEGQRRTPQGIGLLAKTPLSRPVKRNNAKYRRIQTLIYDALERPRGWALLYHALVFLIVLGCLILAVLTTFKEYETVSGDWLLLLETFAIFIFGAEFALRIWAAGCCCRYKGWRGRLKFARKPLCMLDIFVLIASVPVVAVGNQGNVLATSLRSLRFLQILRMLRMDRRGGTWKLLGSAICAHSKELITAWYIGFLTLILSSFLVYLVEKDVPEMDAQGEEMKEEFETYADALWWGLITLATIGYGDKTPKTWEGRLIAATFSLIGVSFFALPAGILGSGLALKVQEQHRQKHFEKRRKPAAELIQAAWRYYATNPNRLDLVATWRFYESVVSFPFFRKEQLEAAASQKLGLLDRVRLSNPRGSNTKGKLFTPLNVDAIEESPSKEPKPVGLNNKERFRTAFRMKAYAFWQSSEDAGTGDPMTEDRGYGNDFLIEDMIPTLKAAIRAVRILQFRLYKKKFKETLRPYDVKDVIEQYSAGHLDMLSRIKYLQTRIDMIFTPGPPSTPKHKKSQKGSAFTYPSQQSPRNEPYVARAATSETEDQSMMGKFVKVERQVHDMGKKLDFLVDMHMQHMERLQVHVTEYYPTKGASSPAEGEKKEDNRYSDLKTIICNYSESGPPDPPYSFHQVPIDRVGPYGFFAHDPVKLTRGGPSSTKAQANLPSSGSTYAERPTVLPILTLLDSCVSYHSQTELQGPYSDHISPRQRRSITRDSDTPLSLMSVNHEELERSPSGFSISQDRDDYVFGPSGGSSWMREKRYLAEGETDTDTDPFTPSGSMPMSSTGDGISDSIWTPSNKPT
Description: Activity at rat KCNQ3 expressed in CHOK1 cells assessed as ratio of amplitude of outward current in presence of test compound to amplitude of outward current in absence of test compound at 10 uM at -10 mV by whole cell patch clamp assay. In outline:
as §1

For data set [5], the target named is T2, Potassium voltage-gated channel subfamily KQT member 4 (Homo sapiens). The data set is described as follows: Activity at human KCNQ4 expressed in CHOK1 cells assessed as ratio of amplitude of outward current in presence of test compound to amplitude of outward current in absence of test compound at 10 uM at -10 mV by whole cell patch clamp assay. In outline:
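CHO-K1 cells expressing the channel, whole-cell voltage clamp, compound at 10 μM. Read-out is the outward current ratio I/I0 with and without compound, taken at −10 mV. I/I0 > 1 counts as activation and < 1 as inhibition. More than four cells per compound.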

The structures appear in SMILES notation. Calls of active or inactive are those of the source. The rule behind the calls is not given here.

Chain of Potassium voltage-gated channel subfamily KQT member 2 (Rattus norvegicus) (O88943 whole entry): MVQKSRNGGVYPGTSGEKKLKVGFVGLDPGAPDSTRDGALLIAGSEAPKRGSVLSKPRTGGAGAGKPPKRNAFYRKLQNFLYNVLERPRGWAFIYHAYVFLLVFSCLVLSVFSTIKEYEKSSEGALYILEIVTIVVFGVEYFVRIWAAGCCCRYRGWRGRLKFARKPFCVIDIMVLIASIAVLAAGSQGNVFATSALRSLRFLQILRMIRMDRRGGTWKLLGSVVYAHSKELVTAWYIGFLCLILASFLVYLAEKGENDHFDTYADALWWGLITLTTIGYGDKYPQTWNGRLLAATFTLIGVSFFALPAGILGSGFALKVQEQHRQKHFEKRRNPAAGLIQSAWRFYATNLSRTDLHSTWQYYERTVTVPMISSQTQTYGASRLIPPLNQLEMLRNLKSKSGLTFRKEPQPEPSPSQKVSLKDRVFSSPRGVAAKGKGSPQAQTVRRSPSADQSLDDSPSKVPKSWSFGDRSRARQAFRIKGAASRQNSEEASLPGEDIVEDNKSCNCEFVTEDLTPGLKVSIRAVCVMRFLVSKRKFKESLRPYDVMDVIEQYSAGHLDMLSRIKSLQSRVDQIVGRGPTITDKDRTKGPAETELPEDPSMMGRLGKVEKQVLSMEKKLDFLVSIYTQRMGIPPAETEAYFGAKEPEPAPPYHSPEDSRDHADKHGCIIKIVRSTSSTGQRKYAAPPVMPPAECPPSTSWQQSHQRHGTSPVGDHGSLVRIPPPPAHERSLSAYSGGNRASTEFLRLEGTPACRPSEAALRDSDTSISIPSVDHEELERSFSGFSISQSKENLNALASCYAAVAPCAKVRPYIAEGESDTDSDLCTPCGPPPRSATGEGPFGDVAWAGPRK

Consider `C#CCN(Cc1ccc(F)cc1)c1ccc(NC(=O)OCC)c(NC(=O)OCC)c1`, for which the result in data set [1] and in data set [3] was inactive. Moreover, the Ratio in data set [2] was 1; in data set [4] it was 1.6; in data set [5], 5.68.

Source of the values: ChEMBL document CHEMBL4382285, “Discovery of Novel Retigabine Derivatives as Potent KCNQ4 and KCNQ5 Channel Agonists with Improved Specificity” (ACS Med Chem Lett, 2019).
